Measurements as given in ChEMBL document CHEMBL1149396, “In silico design and synthesis of piperazine-1-pyrrolidine-2,5-dione scaffold-based novel malic enzyme inhibitors” (Bioorg Med Chem Lett, 2006).

What follows are compounds tested against T1, NADP-dependent malic enzyme (Homo sapiens, UniProt P48163) (assay: Inhibitory activity against cytosolic malic enzyme).
T1 sequence (P48163 whole entry): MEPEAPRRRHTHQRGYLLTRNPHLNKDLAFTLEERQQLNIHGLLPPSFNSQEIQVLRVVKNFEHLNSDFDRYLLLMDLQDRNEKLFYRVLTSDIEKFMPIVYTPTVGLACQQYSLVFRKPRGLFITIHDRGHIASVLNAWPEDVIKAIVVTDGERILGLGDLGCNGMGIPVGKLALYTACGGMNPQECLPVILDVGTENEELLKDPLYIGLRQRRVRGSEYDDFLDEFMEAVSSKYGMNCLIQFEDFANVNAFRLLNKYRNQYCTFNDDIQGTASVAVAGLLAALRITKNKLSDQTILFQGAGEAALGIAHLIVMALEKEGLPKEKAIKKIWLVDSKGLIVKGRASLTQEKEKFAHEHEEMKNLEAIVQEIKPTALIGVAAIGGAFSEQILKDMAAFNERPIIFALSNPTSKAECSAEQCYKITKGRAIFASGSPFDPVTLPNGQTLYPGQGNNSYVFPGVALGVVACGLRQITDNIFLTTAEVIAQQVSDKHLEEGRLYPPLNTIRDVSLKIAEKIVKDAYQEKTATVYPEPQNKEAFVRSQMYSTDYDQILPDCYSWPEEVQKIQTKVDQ
How it was run: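 Coupled endpoint assay. Enzyme pre-incubated with compound 45 min at room temperature in 85 mM Tris pH 7.5 containing 2 mM malic acid and 5 mM MnCl2. Reaction started with 124 µM NADP, run 30 min at room temperature, stopped with 0.5 M EDTA. NADPH formed read via MTS/PMS reduction to formazan, absorbance at 492 nm.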

| IC50 [µM] | Compound |
| --- | --- |
| 0.15 | O=C1CC(N2CCN(c3ccc(O)cc3)CC2)C(=O)N1c1ccccc1 (stereo not given) |
| > 20 | O=C1CC(N2CCN(c3ccccc3O)CC2)C(=O)N1Cc1ccccc1 (stereo not given) |
| 10 | O=C1CC(N2CCN(c3cccc(O)c3)CC2)C(=O)N1Cc1ccccc1 (stereo not given) |
| 3.15 | O=C1CC(N2CCN(c3cccc(C(F)(F)F)c3)CC2)C(=O)N1c1ccccc1 (stereo not given) |
| 0.45 | O=C1CC(N2CCN(c3ccc(O)cc3)CC2)C(=O)N1Cc1ccccc1 (stereo not given) |
| 10 | O=C1CC(N2CCN(c3ccc(F)cc3)CC2)C(=O)N1c1ccccc1 (stereo not given) |
| > 20 | COc1ccc(N2CCN(C3CC(=O)N(c4cccc(Cl)c4Cl)C3=O)CC2)cc1 (stereo not given) |
| > 20 | COc1ccc(N2CCN(C3CC(=O)N(c4ccccc4)C3=O)CC2)cc1 (stereo not given) |
| 0.56 | Cc1ccc(N2C(=O)CC(N3CCN(c4ccc(O)cc4)CC3)C2=O)cc1Cl (stereo not given) |
| > 20 | COc1ccc(N2CCN(C3CC(=O)N(Cc4ccccc4)C3=O)CC2)cc1 (stereo not given) |
